{"source": "paper PMC8161485", "about": "(ACS Central Science, 2021)", "key": {"[1]": {"molecular_target": "T1, P450BM3 variant V-H10(A87I) (Priestia megaterium, UniProt P14779, A181T/A185V/A198V/A291V/E253G/F206C/F88I/H237Q/L354V/P143S/R256S/S227R/T176I/V79N)", "T1 sequence (P14779 1-1049 V79N/F88I/P143S/T176I/A181T/A185V/A198V/F206C/S227R/H237Q/E253G/R256S/A291V/L354V)": "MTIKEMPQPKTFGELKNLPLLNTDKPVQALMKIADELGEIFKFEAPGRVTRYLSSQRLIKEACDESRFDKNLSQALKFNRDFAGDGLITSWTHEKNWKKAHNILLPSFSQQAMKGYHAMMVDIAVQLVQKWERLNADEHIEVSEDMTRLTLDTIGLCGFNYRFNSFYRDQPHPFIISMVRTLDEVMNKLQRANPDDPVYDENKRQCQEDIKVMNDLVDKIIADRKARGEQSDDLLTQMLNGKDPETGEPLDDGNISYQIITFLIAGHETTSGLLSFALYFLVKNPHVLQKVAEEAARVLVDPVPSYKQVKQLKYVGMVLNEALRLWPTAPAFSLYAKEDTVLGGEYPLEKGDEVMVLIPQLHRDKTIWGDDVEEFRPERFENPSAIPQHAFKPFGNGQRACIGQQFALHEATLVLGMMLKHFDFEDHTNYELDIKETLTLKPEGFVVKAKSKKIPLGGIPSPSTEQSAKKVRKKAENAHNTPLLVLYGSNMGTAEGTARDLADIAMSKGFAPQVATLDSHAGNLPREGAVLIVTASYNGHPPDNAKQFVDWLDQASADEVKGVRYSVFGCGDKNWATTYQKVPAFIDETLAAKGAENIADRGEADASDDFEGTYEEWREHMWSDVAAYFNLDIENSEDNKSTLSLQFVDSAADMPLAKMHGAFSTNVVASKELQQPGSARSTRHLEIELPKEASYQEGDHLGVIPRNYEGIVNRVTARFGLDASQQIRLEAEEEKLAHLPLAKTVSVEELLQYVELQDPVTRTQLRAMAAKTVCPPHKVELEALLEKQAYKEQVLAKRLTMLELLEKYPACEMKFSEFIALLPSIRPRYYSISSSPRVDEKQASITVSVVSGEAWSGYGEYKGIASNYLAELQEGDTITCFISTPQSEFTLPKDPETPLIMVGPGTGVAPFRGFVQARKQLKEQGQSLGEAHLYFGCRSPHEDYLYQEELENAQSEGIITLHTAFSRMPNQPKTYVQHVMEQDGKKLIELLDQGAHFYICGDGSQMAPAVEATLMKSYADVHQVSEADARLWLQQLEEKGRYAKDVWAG", "test": "Heme spin shift binding of MCL to P450 variant V-H10", "set-up": "species or system Bacillus megaterium", "how_it_was_run": "(§1)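 Purified P450 (3 μM) in 50 mM potassium phosphate, pH 8.0, titrated with test compound (5–2000 μM) from a 50 mM ethanol stock. A difference spectrum (350–500 nm) was taken at each step. Absorbance change at 390/420 nm (high/low spin) was plotted against concentration, with KD from a nonlinear 1:1 binding fit. At least triplicate, room temperature.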"}, "[2]": {"system": "primary AML specimens derived from patients with relapsed AML", "test": "Activity against the four primary AML specimens", "assay_type": "cell-based", "settings": "Homo sapiens, read-out: LC50 across the four primary AML specimens"}, "P450BM3 variant V-H10": {"molecular_target": "T2, P450BM3 variant V-H10 (Priestia megaterium, UniProt P14779, A181T/A185V/A198V/A291V/E253G/F206C/F88A/H237Q/L354V/P143S/R256S/S227R/T176I/V79N)", "T2 sequence (P14779 1-1049 V79N/F88A/P143S/T176I/A181T/A185V/A198V/F206C/S227R/H237Q/E253G/R256S/A291V/L354V)": "T1 sequence (P14779 1-1049 V79N/F88I/P143S/T176I/A181T/A185V/A198V/F206C/S227R/H237Q/E253G/R256S/A291V/L354V) with I88A", "test": "Heme spin shift binding of MCL to P450 variant V-H10", "set-up": "species or system Bacillus megaterium", "how_it_was_run": "as §1"}, "[3]": {"system": "AML04 primary AML specimen", "test": "Cell viability of primary AML specimen AML04", "assay_type": "cell-based", "settings": "Homo sapiens, read-out: AML04 LC50", "how_it_was_run": "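Primary AML samples came from consenting donors. Live mononuclear cells were isolated on a Ficoll-Paque density gradient and cryopreserved, with 40–70% viability after thawing. Cells were kept at 37 °C, humidified, 5% CO2.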"}, "AML cells and LSCs": {"system": "AML cells and LSCs", "settings": "MCL vs PTL; cited from earlier work"}}, "note": "Positions count from the first letter of the chain named."}
{"compound": "C=C1C(=O)O[C@H]2[C@H]1CCC(C)=C1CC[C@@](C)(O)[C@@H]12", "note": "[MCL, micheliolide]", "values": [{"measurement": "Kd", "setting": "[1]", "value": "1250 ± 54", "unit": "µM"}, {"measurement": "CC50", "setting": "[2]", "value": "19 to 22", "unit": "µM"}, {"measurement": "Kd", "setting": "P450BM3 variant V-H10", "value": "590 ± 90", "unit": "µM"}, {"measurement": "CC50", "setting": "[3]", "value": 22.1, "unit": "µM"}, {"measurement": "LC50 in vitro relative to PTL (fold higher)", "setting": "AML cells and LSCs", "value": "~3", "unit": "fold"}]}
